Measurements taken from article PMC4186687 (Molecular Pharmaceutics, 2014).

How the values were obtained:
SK-OV-3 cells [1] = test: Flow cytometry uptake with endocytic inhibitors; type: cell-based, human; settings: F′-PEpYLGLD:[W5R4C]–SeNPs 1:10, SK-OV-3, 2 h, 37 °C, n = 3
SK-OV-3 cells [2] = test: Confocal microscopy on live cells; type: cell-based, human; settings: F′-PEpYLGLD 5 μM with or without [W5R4C]–SeNPs 50 μM, SK-OV-3, 2 h, 37 °C
In short: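 SK-OV-3 cells, maintained in EMEM with 10% FBS and 1% penicillin–streptomycin at 37 °C under 5% CO2, were grown overnight on coverslips (1 × 10^5 cells per well). Fluorescein-labelled peptide (5 μM), alone or with peptide-capped selenium nanoparticles (50 μM), was added in opti-MEM for 2 h at 37 °C. Slides were washed and nuclei were DAPI-stained. Fluorescence intensity was compared with probe alone, in triplicate.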

Row | Compound | effect on uptake of F′-PEpYLGLD loaded [W5R4C]–SeNPs (in words) (SK-OV-3 cells [1]) | also measured
1 | CN(C)CCCN1c2ccccc2Sc2ccc(Cl)cc21 [chlorpromazine] | did not significantly decrease | –
2 | F′-PEpYLGLD | – | intracellular fluorescence of F′-PEpYLGLD (confocal microscopy) (SK-OV-3 cells [2]): No green fluorescence
3 | methyl-β-cyclodextrin | did not significantly decrease | –
4 | CCN(CC)CCCC(C)Nc1ccnc2cc(Cl)ccc12 (stereo not shown) [chloroquine] | did not significantly decrease | –
5 | CCN(c1nc(N)c(C(=O)N=C(N)N)nc1Cl)C(C)C [EIA, 5-(N-ethyl-N-isopropyl)-amiloride] | – | inhibition of uptake of F′-PEpYLGLD loaded [W5R4C]–SeNPs (SK-OV-3 cells [1]): 40%
6 | [N-]=[N+]=[N-].[Na+] [sodium azide] | did not alter | –
7 | C[C@@H]1[C@H](O)[C@@H](C)/C=C/C=C/CC/C=C/C=C/C=C/C=C/C(O[C@H]2O[C@H](C)[C@@H](O)[C@H](N)[C@@H]2O)CC2O[C@](O)(CC(O)C(O)CCC(O)CC(O)CC(O)CC(=O)O[C@H]1C)CC(O)C2C(=O)O (stereo partly shown) [nystatin] | – | inhibition of uptake of F′-PEpYLGLD loaded [W5R4C]–SeNPs (SK-OV-3 cells [1]): 52%
